ChEMBL document CHEMBL1134686, “Design, synthesis, SAR, and biological evaluation of highly potent benzimidazole-spaced phosphono-alpha-amino acid competitive NMDA antagonists of the AP-6 type” (J Med Chem, 2001)

Experiments:
Mus musculus = test: Functional NMDA antagonist activity was confirmed in vivo in mice (intraperitoneally) using an NMDA-induced lethality assay
Glutamate NMDA receptor [1] = test: Displacement of [3H]CPP from rat synaptic membrane glutamate NMDA receptor
Glutamate NMDA receptor [2] = test: Affinity for the NMDA receptor site was assessed by its ability to displace [3H]TCP from its binding site in rat brain; assay type: tissue-based
Method in brief: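 Rat whole-brain crude synaptic membranes, resuspended in ice-cold 5.0 mM Tris HCl pH 7.4. Triplicate incubation 1 h at 25 °C with 2.5 nM [³H]TCP, 3 µM L-glutamate and 1 µM glycine. Nonspecific binding defined with 100 µM MK-801. Filtration on PEI-presoaked glass fiber filters, then scintillation counting. IC50 with 95% confidence limits from 5-10 concentrations.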

Rattus norvegicus [3] = organism: Rattus norvegicus; test: Effect on the volume of infarcted brain tissue in rat; assay type: functional
Method in brief: (§1)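 Male Fisher-344 rats under isoflurane, with permanent occlusion of the distal MCA plus the ipsilateral common carotid; body temperature held at 37 °C. Single iv tail-vein bolus of 3 mg/kg in 0.9% NaCl, given 5 min post-occlusion. At 24 h, cresyl violet-stained forebrain sections were taken at 400 µm intervals. Infarct volume by image analysis, mean ± SE, n=27-28 per group.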

Rattus norvegicus [4] = organism: Rattus norvegicus; test: Effect on the decrease in volume of infarcted brain tissue in rat; assay type: functional; method in brief: as §1
[5] = target: T1, Glutamate NMDA receptor (Rattus norvegicus) (UniProt P35439+Q00959+Q00960+Q00961+Q62645+Q8VHN2+Q9R1M7); test: Affinity for the NMDA receptor site was assessed by the ability to displace [3H]CPP from its binding site in rat synaptic membranes at a concentration of 100 uM; assay type: cell membranes
Method in brief: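 Rat whole-brain crude synaptic membranes (Triton X-100 treated, frozen), in 50 mM Tris HCl pH 7.6, 0.2-0.5 mg protein. Triplicate incubation 15 min at 23 °C with 8 nM [³H]CPP. Nonspecific binding defined with 1.0 mM NMDA. Bound ligand separated by centrifugation at 48000g, then scintillation counting. Percent inhibition reported at 100 µM.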

[6] = target: T1, Glutamate NMDA receptor (Rattus norvegicus); test: Affinity for the NMDA receptor site was assessed by its ability to displace [3H]TCP from its binding site in rat brain at a concentration of 100 uM; assay type: tissue-based
[7] = Mus musculus, ip, read-out: ED50

Row | inhibition [5] | inhibition [6] | Compound | ED50 (Mus musculus; [7]) | IC50 (Glutamate NMDA receptor [1]) | other results
1 |  |  | O=C(O)C1CN(CCCP(=O)(O)O)CCN1 (stereo not given) | 1 mg/kg |  | 
2 |  |  | NC(CCc1nc2ccccc2n1CP(=O)(O)O)C(=O)O (single isomer, unassigned; (-)) |  | 6800 nM | 
3 |  |  | NC(Cc1nc2cc(Cl)ccc2n1CP(=O)(O)O)C(=O)OCc1ccccc1 (stereo not given) |  | 150 nM | IC50 (Glutamate NMDA receptor [2]): 46500 nM
4 |  |  | NC(Cc1nc2ccc(Cl)cc2n1CP(=O)(O)O)C(=O)O (single isomer, unassigned; (-)) | 2.56 mg/kg | 22 nM | IC50 (Glutamate NMDA receptor [2]): 13600 nM
5 |  |  | N[C@H](Cc1nc2cc(Cl)ccc2n1CP(=O)(O)O)C(=O)O | 0.13 mg/kg | 7.1 nM | Volume (Rattus norvegicus [3]): 51.3 mm**3; IC50 (Glutamate NMDA receptor [2]): 720 nM; Decrease (Rattus norvegicus [4]): 45%
6 | 81% |  | NC(Cc1nc2c(Cl)cccc2n1CP(=O)(O)O)C(=O)O (single isomer, unassigned; (-)) |  |  | 
7 | 99.7% | 88.5% | Cc1cc2nc(CC(N)C(=O)O)n(CP(=O)(O)O)c2cc1C (single isomer, unassigned; (-)) |  |  | 
8 |  |  | NC(Cc1nc2cc(Br)ccc2n1CP(=O)(O)O)C(=O)OCc1ccccc1 (stereo not given) | 0.47 mg/kg | 56 nM | IC50 (Glutamate NMDA receptor [2]): 15500 nM
9 | 73% | 28.1% | NC(Cc1nc2cccc(Cl)c2n1CP(=O)(O)O)C(=O)O (single isomer, unassigned; (-)) |  |  | 
10 |  |  | NC(Cc1nc2ccccc2n1CP(=O)(O)O)C(=O)O (single isomer, unassigned; (-)) |  | 77 nM | IC50 (Glutamate NMDA receptor [2]): 11100 nM; ED50 (Mus musculus): 2.04 mg/kg
11 |  |  | NC(CCc1nc2ccccc2n1CP(=O)(O)O)C(=O)O (stereo in doubt; 10) |  | 5200 nM | 
12 |  |  | NC(Cc1nc2cc(Cl)c(Cl)cc2n1CP(=O)(O)O)C(=O)O (single isomer, unassigned; (-)) | 2.58 mg/kg | 18 nM | 
13 |  |  | O=C(O)[C@@H]1C[C@H](CP(=O)(O)O)CCN1 [SELFOTEL] | 0.6 mg/kg |  | 
14 |  |  | NC(Cc1nc2ccccc2n1CP(=O)(O)O)C(=O)O (stereo in doubt; 8) [listing 2 of 2 here] |  |  | ED50 (Mus musculus): 7.91 mg/kg
15 |  | 40% | NC(Cc1nc2cc(C(F)(F)F)ccc2n1CP(=O)(O)O)C(=O)O (stereo not given) |  | 750 nM | 
16 |  |  | NC(Cc1nc2cc(Cl)c(Cl)cc2n1CP(=O)(O)O)C(=O)O (single isomer, unassigned; (+)) |  | 1000 nM | 
17 | 61% | 0% | CCOC(=O)C(N)Cc1nc2ccccc2n1CP(=O)(O)O (single isomer, unassigned; (-)) |  |  | 
18 | 30% | 9.5% | NC(Cc1nc2ccccc2n1CC(=O)O)C(=O)O (single isomer, unassigned; (-)) |  |  | 
19 |  |  | NC(CCCCCP(=O)(O)O)C(=O)O (stereo not given) [AP-7] | 37.6 mg/kg |  | 
20 | 39% | 9.5% | NC(Cc1nc2ccccc2n1CCP(=O)(O)O)C(=O)O (single isomer, unassigned; (-)) |  |  | 

Row | Compound | inhibition [5] | inhibition [6] | ED50 (Mus musculus; [7]) | IC50 (Glutamate NMDA receptor [1]) | other results
21 | NC(Cc1nc2ccccc2n1CP(=O)(O)O)C(=O)O (stereo in doubt; 8) [listing 1 of 2 here] | 30% | 29.1% |  |  | 
